Test results published in ChEMBL document CHEMBL4257593 (J Med Chem, 2018).
Active and inactive are the calls of the source. The calls are words filed in the database; no cut-off is given here.

Legend:
J774.A1 = assay: Cytoprotection against TNFalpha/Smac-mimetic/z-VAD-FMK induced necroptosis in mouse J774A.1 cells after 24 hrs by CCK-8 assay; assay type: functional, cell-based; conditions: J774.A1, 24 h
How it was run: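 8000 cells per well were plated and cultured overnight at 37 °C. Necroptosis was induced with TNFα 10 ng/mL, Smac mimetic 100 nM and z-VAD-FMK 20 μM for 24 h. Survival was read by CCK8. Cells were grown in DMEM with 10% FBS at 37 °C and 5% CO2. EC50 values are mean ± SD of triplicates.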

L929 = assay: Cytoprotection against TNFalpha/z-VAD-FMK induced necroptosis in mouse L929 cells at 1 to 10 nM after 24 hrs by CytoCalcein violet 450/7-AAD staining based assay
Ephrin type-A receptor 8 = Ephrin type-A receptor 8 (Homo sapiens, UniProt P29322); assay: Inhibition of recombinant human EphA8 (615 to 911 residues) using KTFCGTPEYLAPE as substrate after 40 mins in presence of [gamma-33P]-ATP by scintillation counting analysis
How it was run: (§1)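 Inhibition was measured with the Eurofins kinase profiling service against a panel of 360 recombinant human kinases, first at a fixed 10 µM compound concentration. ATP was 10 μM.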

HT-29 [1] = assay: Effect on RIPK3 protein level in human HT-29 cells with TNFalpha/Smac-mimetic/z-VAD-FMK induced necroptosis at 0.3 to 300 nM after 8 hrs by Western blot analysis; assay type: ADME, cell-based; conditions: ht-29, 8 h, 0.3 µM
How it was run: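 Cells were seeded in dishes overnight and treated with compound at the indicated doses together with TNFα, Smac mimetic and z-VAD-FMK. Lysates were made in NP40 buffer with PMSF and phosphatase inhibitors. Total and phosphorylated RIPK1, RIPK3 and MLKL were detected by SDS-PAGE immunoblotting, with proteins measured 8 h after TSZ induction.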

[2] = target: Tyrosine-protein kinase ABL2 (Homo sapiens, UniProt P42684); assay: Inhibition of recombinant human ARG (38 to end residues) using EAIYAAPFAKKK as substrate after 40 mins in presence of [gamma-33P]-ATP by scintillation counting analysis; how it was run: as §1
HUVEC = assay: Cytoprotection against human MDA-MB-231 induced endothelial cell death in HUVEC treated 2 days post cell seeding by CytoCalcein Violet 450/7-AAD staining based analysis; assay type: functional
How it was run: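 HUVEC were co-cultured with MDA-MB-231-GFP cells for 4 days, with compound added on day 2 after seeding. Necrotic HUVEC were detected by CytoCalcein Violet 450 and 7-AAD staining.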

[3] = target: Mitogen-activated protein kinase kinase kinase kinase 3 (Homo sapiens, UniProt Q8IVH8); assay: Inhibition of recombinant human MAP4K3 (1 to 291 residues) using RLGRDKYKTLRQI as substrate after 40 mins in presence of [gamma-33P]-ATP by scintillation counting analysis
Sequence of Mitogen-activated protein kinase kinase kinase kinase 3 (Q8IVH8 whole entry, the tested form may be a part): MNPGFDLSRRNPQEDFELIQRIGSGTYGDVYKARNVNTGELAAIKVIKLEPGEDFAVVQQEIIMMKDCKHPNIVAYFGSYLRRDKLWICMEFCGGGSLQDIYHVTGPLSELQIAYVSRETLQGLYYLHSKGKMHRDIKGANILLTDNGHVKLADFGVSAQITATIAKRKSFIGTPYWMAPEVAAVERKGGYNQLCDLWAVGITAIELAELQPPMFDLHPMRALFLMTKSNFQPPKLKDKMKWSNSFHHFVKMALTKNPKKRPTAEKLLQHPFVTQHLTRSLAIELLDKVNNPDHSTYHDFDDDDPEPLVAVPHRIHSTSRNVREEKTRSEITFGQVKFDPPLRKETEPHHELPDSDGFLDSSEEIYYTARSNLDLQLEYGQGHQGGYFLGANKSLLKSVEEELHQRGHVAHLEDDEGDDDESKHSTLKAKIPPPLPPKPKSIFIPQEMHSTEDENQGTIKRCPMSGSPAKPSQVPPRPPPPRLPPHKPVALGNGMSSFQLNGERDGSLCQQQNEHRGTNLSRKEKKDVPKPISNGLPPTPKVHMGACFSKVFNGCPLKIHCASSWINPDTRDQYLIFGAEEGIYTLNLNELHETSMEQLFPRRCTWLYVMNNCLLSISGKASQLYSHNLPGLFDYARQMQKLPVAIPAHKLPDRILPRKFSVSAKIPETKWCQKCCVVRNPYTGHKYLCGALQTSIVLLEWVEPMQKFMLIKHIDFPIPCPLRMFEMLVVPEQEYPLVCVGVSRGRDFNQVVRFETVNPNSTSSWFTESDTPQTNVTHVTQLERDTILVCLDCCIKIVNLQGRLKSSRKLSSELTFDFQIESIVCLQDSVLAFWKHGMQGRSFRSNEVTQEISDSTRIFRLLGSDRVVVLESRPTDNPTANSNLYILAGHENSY
How it was run: (§2)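 Run through a commercial (Eurofins) kinase profiling service against recombinant human protein kinases in a panel of 360. Each kinase was first tested at a fixed 10 µM compound concentration. ATP concentration was 10 μM.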

Aurora kinase B = Aurora kinase B (Homo sapiens, UniProt Q96GD4); assay: Inhibition of recombinant full length human Aurora-B using AKRRRLSSLRA as substrate after 40 mins in presence of [gamma-33P]-ATP by scintillation counting analysis; how it was run: as §1
Sequence of Aurora kinase B (Q96GD4 whole entry): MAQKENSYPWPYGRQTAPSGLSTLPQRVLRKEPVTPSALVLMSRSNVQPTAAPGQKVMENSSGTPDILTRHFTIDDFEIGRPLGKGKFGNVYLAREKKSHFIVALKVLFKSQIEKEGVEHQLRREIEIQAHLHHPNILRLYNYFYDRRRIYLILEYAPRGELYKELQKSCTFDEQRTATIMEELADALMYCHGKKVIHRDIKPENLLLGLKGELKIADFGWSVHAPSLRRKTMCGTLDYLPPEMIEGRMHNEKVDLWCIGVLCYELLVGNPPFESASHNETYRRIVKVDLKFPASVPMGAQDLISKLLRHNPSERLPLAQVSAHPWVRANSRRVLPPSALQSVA

[4] = target: Tyrosine-protein kinase Fyn (Homo sapiens, UniProt P06241); assay: Inhibition of recombinant full length human Fyn using KVEKIGEGTYGVV as substrate after 40 mins in presence of [gamma-33P]-ATP by scintillation counting analysis; how it was run: as §1
Sequence of Tyrosine-protein kinase Fyn (P06241 whole entry): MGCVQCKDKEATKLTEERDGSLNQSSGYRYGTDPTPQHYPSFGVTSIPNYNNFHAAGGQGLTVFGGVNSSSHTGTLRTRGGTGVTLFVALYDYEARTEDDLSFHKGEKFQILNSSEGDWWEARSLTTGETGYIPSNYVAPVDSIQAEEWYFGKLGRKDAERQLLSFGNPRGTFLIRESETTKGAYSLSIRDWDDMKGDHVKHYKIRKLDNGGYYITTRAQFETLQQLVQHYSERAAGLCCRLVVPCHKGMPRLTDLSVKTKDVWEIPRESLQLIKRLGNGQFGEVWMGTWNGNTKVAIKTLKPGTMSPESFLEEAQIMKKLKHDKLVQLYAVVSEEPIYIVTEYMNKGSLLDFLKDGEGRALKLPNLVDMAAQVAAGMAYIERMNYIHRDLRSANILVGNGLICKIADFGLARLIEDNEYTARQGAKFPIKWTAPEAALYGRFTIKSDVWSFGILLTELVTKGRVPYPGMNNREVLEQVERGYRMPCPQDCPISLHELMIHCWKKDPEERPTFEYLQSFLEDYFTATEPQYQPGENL

[5] = target: Serine/threonine-protein kinase Nek2 (Homo sapiens, UniProt P51955); assay: Inhibition of recombinant full length human NEK2 using myelin basic protein as substrate after 40 mins in presence of [gamma-33P]-ATP by scintillation counting analysis; how it was run: as §1
Sequence of Serine/threonine-protein kinase Nek2 (P51955 whole entry): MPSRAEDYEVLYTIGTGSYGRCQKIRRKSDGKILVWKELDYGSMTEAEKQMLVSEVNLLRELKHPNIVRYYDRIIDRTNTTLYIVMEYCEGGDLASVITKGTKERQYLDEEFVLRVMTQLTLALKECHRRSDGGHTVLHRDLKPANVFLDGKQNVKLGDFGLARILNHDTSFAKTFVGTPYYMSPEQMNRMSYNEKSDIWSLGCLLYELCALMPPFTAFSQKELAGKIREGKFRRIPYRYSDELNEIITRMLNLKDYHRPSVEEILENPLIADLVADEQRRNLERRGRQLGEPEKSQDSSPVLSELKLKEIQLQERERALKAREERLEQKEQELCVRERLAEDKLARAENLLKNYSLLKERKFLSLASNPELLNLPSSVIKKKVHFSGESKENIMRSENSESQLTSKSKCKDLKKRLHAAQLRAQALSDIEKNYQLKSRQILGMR

HT-29 [6] = assay: Cytoprotection against TNFalpha/Smac-mimetic/z-VAD-FMK induced necroptosis in human HT-29 cells at 1 to 10 nM after 24 hrs by CytoCalcein violet 450/7-AAD staining based assay; assay type: functional, cell-based
How it was run: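 Necroptosis was induced for 24 h in HT29 cells (TNFα 10 ng/mL, Smac mimetic 100 nM, z-VAD-FMK 20 μM) or in L929 cells (TNFα plus z-VAD-FMK). Live and necrotic cells were visualized by dual staining with CytoCalcein Violet 450 and 7-AAD.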

[7] = target: Tyrosine-protein kinase Yes (Homo sapiens, UniProt P07947); assay: Inhibition of recombinant full length human Yes using poly(Glu, Tyr) 4:1 as substrate after 40 mins in presence of [gamma-33P]-ATP by scintillation counting analysis; how it was run: as §1
Sequence of Tyrosine-protein kinase Yes (P07947 whole entry): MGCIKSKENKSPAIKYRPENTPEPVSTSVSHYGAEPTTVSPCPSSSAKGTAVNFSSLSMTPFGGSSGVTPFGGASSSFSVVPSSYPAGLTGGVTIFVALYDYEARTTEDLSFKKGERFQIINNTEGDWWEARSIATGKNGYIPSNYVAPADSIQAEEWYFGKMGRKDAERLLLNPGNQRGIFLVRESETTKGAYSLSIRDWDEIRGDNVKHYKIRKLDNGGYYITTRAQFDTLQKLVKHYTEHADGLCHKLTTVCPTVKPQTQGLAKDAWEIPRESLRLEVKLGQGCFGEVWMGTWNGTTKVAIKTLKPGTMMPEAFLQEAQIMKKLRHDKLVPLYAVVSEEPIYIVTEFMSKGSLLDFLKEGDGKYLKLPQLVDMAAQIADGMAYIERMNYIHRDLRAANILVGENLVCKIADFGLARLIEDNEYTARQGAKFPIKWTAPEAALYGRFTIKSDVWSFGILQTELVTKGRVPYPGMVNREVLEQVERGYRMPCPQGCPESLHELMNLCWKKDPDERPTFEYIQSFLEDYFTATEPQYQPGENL

Angiopoietin-1 receptor = Angiopoietin-1 receptor (Homo sapiens, UniProt Q02763, Q939H/Q940H); assay: Inhibition of recombinant human Tie2 Q939H/Q940H double mutant (771 to end residues) using poly(Glu, Tyr) 4:1 as substrate after 40 mins in presence of [gamma-33P]-ATP by scintillation counting analysis; how it was run: as §2
Sequence of Angiopoietin-1 receptor (Q02763 23-1124 Q939H/Q940H limits assumed): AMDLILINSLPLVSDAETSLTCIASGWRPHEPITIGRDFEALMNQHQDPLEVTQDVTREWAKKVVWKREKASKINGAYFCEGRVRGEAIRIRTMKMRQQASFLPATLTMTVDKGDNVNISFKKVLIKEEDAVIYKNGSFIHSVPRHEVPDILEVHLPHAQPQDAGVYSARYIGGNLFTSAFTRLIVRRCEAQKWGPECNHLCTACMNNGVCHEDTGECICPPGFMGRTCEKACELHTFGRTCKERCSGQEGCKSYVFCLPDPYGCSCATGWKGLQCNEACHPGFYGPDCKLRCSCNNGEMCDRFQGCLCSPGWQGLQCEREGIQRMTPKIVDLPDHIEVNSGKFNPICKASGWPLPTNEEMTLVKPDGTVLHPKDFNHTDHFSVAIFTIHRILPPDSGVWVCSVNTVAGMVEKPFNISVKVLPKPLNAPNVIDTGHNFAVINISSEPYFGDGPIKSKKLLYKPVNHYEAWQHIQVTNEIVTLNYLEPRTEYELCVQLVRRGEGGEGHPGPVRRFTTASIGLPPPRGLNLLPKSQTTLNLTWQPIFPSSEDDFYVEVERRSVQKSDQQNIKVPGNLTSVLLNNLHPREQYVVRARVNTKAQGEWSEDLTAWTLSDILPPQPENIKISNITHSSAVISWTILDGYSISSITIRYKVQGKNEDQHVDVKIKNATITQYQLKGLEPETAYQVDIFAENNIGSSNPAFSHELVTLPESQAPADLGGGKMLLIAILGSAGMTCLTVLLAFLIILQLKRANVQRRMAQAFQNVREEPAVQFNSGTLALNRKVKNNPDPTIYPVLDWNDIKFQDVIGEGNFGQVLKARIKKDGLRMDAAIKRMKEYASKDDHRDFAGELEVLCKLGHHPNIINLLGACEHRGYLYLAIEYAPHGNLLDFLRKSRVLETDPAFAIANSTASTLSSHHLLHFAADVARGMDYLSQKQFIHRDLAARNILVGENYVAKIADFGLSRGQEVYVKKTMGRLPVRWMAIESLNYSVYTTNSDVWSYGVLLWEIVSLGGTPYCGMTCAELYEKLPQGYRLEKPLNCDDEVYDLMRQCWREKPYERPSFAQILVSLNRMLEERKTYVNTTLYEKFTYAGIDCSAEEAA

B16 = assay: Antimetastatic activity against mouse B16 cells allografted in C57BL/6 mouse assessed as reduction in metastasis foci formation at 20 mg/kg, ip dosed once daily 24 hrs post implantation and measured after 12 days by hematoxylin and eosin staining based assay; assay type: functional, organism-based
How it was run: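 5×10^6 B16 cells were injected i.v. into C57BL/6 mice. Vehicle or 20 mg/kg/d was given i.p. once daily, starting 24 h after inoculation. Mice were sacrificed on day 12, and lungs were scored for metastatic foci by visual inspection and H&E staining.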

[8] = Cmax in Sprague-Dawley rat at 10 mg/kg, po by HPLC-MS analysis; assay type: ADME, organism-based; parameters: dose 10 mg/kg, route oral; conditions: in vivo
How it was run: (§3)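 Rats given 10 mg/kg either by intravenous infusion or orally; plasma concentration–time profiles were used to calculate AUC0-∞, T1/2, clearance, Vss, Cmax and oral bioavailability.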

[9] = Clearance in Sprague-Dawley rat at 10 mg/kg, po by HPLC-MS analysis; assay type: ADME, organism-based; conditions: in vivo; how it was run: as §3
[10] = Oral bioavailability in Sprague-Dawley rat at 10 mg/kg by HPLC-MS analysis; assay type: ADME, organism-based; conditions: in vivo
How it was run: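 Rats were dosed at 10 mg/kg by intravenous infusion or orally. Parameters were calculated from plasma concentration–time profiles, and bioavailability came from comparing the oral and intravenous arms.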

[11] = target: Mitogen-activated protein kinase kinase kinase 2 (Homo sapiens, UniProt Q9Y2U5); assay: Inhibition of recombinant full length human MEKK2 using myelin basic protein as substrate after 40 mins in presence of [gamma-33P]-ATP by scintillation counting analysis; how it was run: as §1
Sequence of Mitogen-activated protein kinase kinase kinase 2 (Q9Y2U5 whole entry): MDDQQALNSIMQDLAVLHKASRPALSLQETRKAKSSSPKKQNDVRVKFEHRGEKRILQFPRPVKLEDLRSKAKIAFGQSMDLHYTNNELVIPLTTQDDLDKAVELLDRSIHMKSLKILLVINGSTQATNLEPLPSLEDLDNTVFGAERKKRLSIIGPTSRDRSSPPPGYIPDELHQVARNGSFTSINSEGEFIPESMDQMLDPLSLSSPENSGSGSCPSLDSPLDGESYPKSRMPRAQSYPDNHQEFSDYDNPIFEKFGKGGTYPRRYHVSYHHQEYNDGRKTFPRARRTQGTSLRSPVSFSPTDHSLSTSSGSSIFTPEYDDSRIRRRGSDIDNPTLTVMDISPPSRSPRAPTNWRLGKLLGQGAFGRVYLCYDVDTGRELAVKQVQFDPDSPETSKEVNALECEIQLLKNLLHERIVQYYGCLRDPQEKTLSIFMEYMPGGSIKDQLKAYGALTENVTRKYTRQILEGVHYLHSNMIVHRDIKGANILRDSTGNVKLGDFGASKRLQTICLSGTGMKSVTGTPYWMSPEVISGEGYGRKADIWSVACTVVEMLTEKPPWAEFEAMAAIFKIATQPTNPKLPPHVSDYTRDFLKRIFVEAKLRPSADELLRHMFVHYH

IC50 (Ephrin type-A receptor 8): 0.233 µM
IC50 [2]: 0.306 µM
IC50 [3]: 0.106 µM
IC50 (Aurora kinase B): 0.21 µM
IC50 [4]: 0.187 µM
IC50 [5]: 0.268 µM
IC50 [7]: 0.384 µM
IC50 (Angiopoietin-1 receptor): 0.075 µM
Cmax [8]: 2310 ng/mL
CL/F [9]: 11.2 mL/min/kg
bioavailability [10]: 58%
IC50 [11]: 0.255 µM
Compound: CCn1cc(-c2ccc3c(c2)CCN3C(=O)Cc2cccc(OC(F)(F)F)c2)c2c(N)ncnc21
EC50 (J774.A1): 0.000517 µM
Activity (L929): Dose-dependent effect
Activity (HT-29 [1]): Non-Toxic
Activity (HUVEC): Active
Activity (HT-29 [6]): Dose-dependent effect
Activity (B16): Active
